Rows were chosen to be rich in hits. Some 1.9% of all compounds tested hit in one or more screens of this group.
Tn7 DDE FP = inhibitors of Tn7 peptide binding to fibrin DD(E), primary screen, biochemical, fluorescence polarization, human fibrin, Tn7 probe | Fibrinogen beta chain (Homo sapiens), P02675 | FP displacement of FITC-Tn7 peptide from fibrin DD(E); 0% = median of compound wells per plate | inhibition, % at 8.3 µM | 0.13% of 370,000 active | AID 720508, 2013;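 active = inhibition above the mean of compounds falling within the control limits plus 3 SD of them, cut at about 14% in these data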;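 note: 0% = plate median of compound wells and 100% = 10 µM Aha-Tn7 peptide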
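assay system = human clot-derived fibrin DD(E) complex | quantity = Fibrin-DD(E) at 2 µM final | timing = 10 min preincubation, 3 h with tracer, room temperature | signal = fluorescence polarization | measure = percent inhibition | benchmarks = high control wells with 10 µM unlabelled Aha-Tn7 peptide (full inhibition) | replicates = singlicate testing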
UHRF1 MBD2 ctr = UHRF1 methylated DNA binding inhibitors, primary screen, counter-screen for MBD2 inhibitor project, biochemical, TR-FRET, human UHRF1, single concentration; AID 687016, 2013; inhibition, % at 4.4 µM; 0.75% of 370,000 active; UHRF1 binding to methylated oligo; in the data active = inhibition above about 21%;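 note: UHRF1 SRA domain binding a hemimethylated CpG hairpin DNA probe; 0% = median of test compound wells and 100% = reference inhibitor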
Tn6 DDE FP = inhibitors of Tn6 peptide binding to fibrin DD(E), primary screen, biochemical, fluorescence polarization, human fibrin, Tn6 probe; Fibrinogen beta chain (Homo sapiens), P02675; Fibrin DD(E) TRITC-Tn6 fluorescence polarization displacement; inhibition, % at 8.3 µM; 0.21% of 370,000 active; AID 720509, 2013;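 active = inhibition above a per-campaign cutoff: mean of compounds within control limits plus 3 SD, cut at about 15% in these data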;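 note: 0% = median of all compound wells on the plate and 100% = blocking peptide control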
MBD2 inh = inhibitors of MBD2 binding to methylated DNA, primary screen, biochemical, TR-FRET, DNA-binding domain, human | Methyl-CpG-binding domain protein 2 (Homo sapiens), Q9UBB5 | MBD2 binding to methylated oligonucleotide | inhibition, % at 4.4 µM | 0.31% of 370,000 active | AID 686964, 2013; in the data active = inhibition above about 13%
TDP2 inh = human TDP2 enzyme inhibitors, primary screen, biochemical, epi absorbance, recombinant enzyme; inhibition, % at 12.8 µM; T5PNP hydrolysis, p-nitrophenol absorbance 415 nm; 0.34% of 370,000 active; Tyrosyl-DNA phosphodiesterase 2 (Homo sapiens), O95551;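 active = inhibition above the mean of all tested compounds plus 3 SD, set per campaign, cut at about 25% in these data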;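 note: 0% = DMSO with enzyme and 100% = buffer with substrate but no TDP2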
Target sequence (O95551 whole entry, looked up): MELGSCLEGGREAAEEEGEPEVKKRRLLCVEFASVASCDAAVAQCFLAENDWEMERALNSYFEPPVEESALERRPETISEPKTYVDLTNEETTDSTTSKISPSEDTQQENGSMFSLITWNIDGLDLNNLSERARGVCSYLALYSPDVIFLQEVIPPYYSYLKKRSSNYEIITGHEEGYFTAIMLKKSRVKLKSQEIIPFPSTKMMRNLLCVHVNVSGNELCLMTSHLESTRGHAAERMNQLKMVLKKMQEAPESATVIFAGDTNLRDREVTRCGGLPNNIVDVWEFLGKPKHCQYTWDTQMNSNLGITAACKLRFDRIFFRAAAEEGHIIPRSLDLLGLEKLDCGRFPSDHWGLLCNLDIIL
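Read-out basis: percent inhibition. System: recombinant human TDP2. Buffer or medium: Mg2+-containing Tris-HCl buffer, pH 7.5. Repeats: single replicate. Timing: reaction 2 h, 37 °C. Benchmarks: high control without enzyme, low control DMSO plus TDP2. Probe or stimulus: 5 mM T5PNP. Doses: 12.8 µM only. Measured by: epi absorbance of p-nitrophenol freed from T5PNP by hydrolysis.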
LEDGF integ inh = blockers of LEDGF/p75-dependent integrase strand transfer – biochemical, TR-FRET, high throughput, primary screen; inhibition, % at 3.7 µM; AID 743269, 2014; HIV-1 integrase (with human LEDGF/p75); 0.64% of 370,000 active; TR-FRET IN-LEDGF/p75 DNA integration, Eu/Cy5;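 active = inhibition above the screen-wide mean plus 3 SD, cut at about 13% in these data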;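 note: signal is the Cy5 over europium emission ratio at 671 and 618 nm; 0% = plate median of compound wells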
DDE Tn7 confirm = inhibitors of Tn7 peptide binding to fibrin DD(E), confirmation, biochemical, fluorescence polarization, human fibrin, Tn7 probe; inhibition, % at 8.3 µM; shares compounds with Tn7 DDE FP; FP displacement of TRITC-Tn7 peptide from DD(E); 0% set at plate's compound-well median; 5% of 460 active; AID 720628, 2013;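 active = inhibition above the campaign cutoff, the mean of compounds within control limits plus 3 SD, cut at about 14% in these data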;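 note: 100% = median FP of high control wells holding Aha-Tn7 inhibitor peptide; displacers lower polarization since freed probe rises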
DDE Tn7 FP ctr = counter-screen for inhibitors of Tn7 peptide binding to fibrin DD(E) | shares compounds with Tn7 DDE FP | TRITC-Tn7 probe displacement, fluorescence polarization | inhibition, % at 8.3 µM | 3% of 460 active | AID 720633;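 active = inhibition above the cutoff, the mean of compounds lying between the control bounds plus 3 SD of those compounds, cut at about 17% in these data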;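 note: 0% = median of compound sample wells and 100% = excess unlabeled Aha-Tn7 peptide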
Starred values were filed as active, the others as inactive; x = no result given.

SMILES | Tn7 DDE FP | UHRF1 MBD2 ctr | Tn6 DDE FP | MBD2 inh | TDP2 inh | LEDGF integ inh | DDE Tn7 confirm | DDE Tn7 FP ctr
CC(=O)Nc1ccc(S(=O)(=O)n2nc(-c3ccc(C)cc3)nc2N)cc1 | 14* | 0 | -4 | 2 | -5 | 0 | -1 | -5
O=C(N[C@H](C(=O)N1CCC[C@H]1C(=O)NCCc1ccccc1Cl)c1ccccc1)C1CC1 | 5 | 0 | 0 | -3 | 3 | 0 | x | x
C[C@@H]1CN([C@@H](C)CO)C(=O)CCCn2cc(nn2)CO[C@H]1CN(C)C(=O)Nc1ccc2c(c1)OCCO2 | -4 | 17 | -1 | 4 | 0 | 3 | x | x
C[C@@H](NS(=O)(=O)c1ccc(Br)cc1F)[C@@H](O)c1ccccc1 | 1 | 4 | -5 | -1 | -8 | 3 | x | x
O=[N+]([O-])c1ccc(CP(=O)(c2ccccc2)c2ccccc2)cc1 | 14* | 1 | 3 | 0 | -6 | -1 | 8 | 2
COc1ccc(-c2ccc(C(=O)NC3CCCCC3)c3occc23)c(C)c1 | 16* | -1 | 4 | -1 | -5 | -2 | 10 | 6
Cc1noc(C)c1S(=O)(=O)Nc1ccc2c(c1)C(=O)N([C@@H](C)CO)C[C@H](C)[C@@H](CN(C)Cc1ccc(C(F)(F)F)cc1)OCCCC[C@H](C)O2 | 14* | -1 | -4 | -4 | 0 | 0 | 3 | 2
O=C(Cn1nc(C(=O)O)c2ccccc2c1=O)Nc1cc(C(F)(F)F)ccc1-n1cncn1 | 15* | 2 | 5 | -4 | -2 | 0 | -3 | -6
Nc1[nH]c(C(=O)c2ccccc2)c(-c2cccc3ccccc23)c1C(=O)NCc1ccc(F)c(F)c1 | 1 | -4 | 0 | -4 | 7 | -1 | x | x
C=CCn1c(SCC(=O)O)nc2sc(CC)cc2c1=O | -1 | 0 | -4 | -5 | 4 | 3 | x | x
COCCN1CCCC(CNCc2cn(C)nc2-c2ccc(Oc3ccccc3)cc2)C1 (centres undefined) | 15* | -2 | 2 | 3 | 5 | 3 | -3 | -6
O=S(=O)(Nc1cccc(-c2cn3cccnc3n2)c1)c1ccccc1 | 2 | -1 | -9 | 2 | -1 | -7 | x | x
O=C(N[C@H](C(=O)N1CCC[C@H]1C(=O)NC1CCCC1)C1CCCCC1)c1ccccc1 | 10 | -2 | 2 | 0 | -3 | 1 | x | x
Cc1ccc(S(=O)(=O)C(C#N)c2nc3ccccc3nc2N2CCCC2)cc1 (centres undefined) | 16* | 0 | 1 | 2 | 37* | 7 | 3 | 2
COc1nc(OC)nc(N2CCC(C(=O)N(C)Cc3ccco3)CC2)n1 | 2 | 1 | 7 | 0 | 9 | 2 | x | x
COCCNC(=O)c1[nH]c(C(F)(F)F)nc1-c1ccccc1 | 15* | -1 | 2 | -1 | 5 | 1 | 8 | 2
CCOC(=O)C1=C(C)Nc2ccccc2N/C1=N\S(=O)(=O)c1cccc(Cl)c1 | 16* | 0 | 0 | 1 | -3 | -7 | 7 | -1
O=C(NCc1ccncc1)Nc1cccc(Cl)c1 | -4 | 4 | 9 | 0 | -15 | 5 | x | x
